Reference: ChEMBL document CHEMBL3085734, “Indole diterpene alkaloids as novel inhibitors of the Wnt/β-catenin pathway in breast cancer cells” (Eur J Med Chem, 2013)
pEC50, pIC50: −log10 of the molar value. Activity calls are given as the source filed them. The rule behind the calls is not given here.

How the values were obtained:
MDA-MB-231 [1] = experiment: Inhibition of Wnt/beta-catenin signaling pathway in human MDA-MB-231 cells assessed as decrease in expression of beta-catenin level at 9.6 uM after 48 hrs by DAPI staining-based confocal laser scanning microscopy; assay type: cell-based
In short: (§1)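 MDA-MB-231 cells, 5 × 10^4 per chamber (2 replicates/group), attached overnight in 10% FBS medium, then treated 48 h in 0.5% FBS medium (final DMSO ≤0.2%). Methanol-fixed at −20 °C, blocked in 2% BSA-TBST, anti-total β-catenin (1:300, overnight 4 °C), Alexa Fluor 594 secondary, DAPI counterstain. Confocal imaging at 200X; red intensity compared with vehicle; ≥3 independent repeats.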

Mus musculus [2] = experiment: Toxicity in CD-1 mouse assessed as incidence of tremor at 0.60 mg/kg, ip measured every 10 to 15 mins for 8 hrs up to day 14; assay type: organism-based; parameters: dose 0.6 mg/kg, route intraperitoneal; conditions: in vivo, 0.6 mg/kg
In short: (§2)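 Male CD-1 mice (18–22 g), housed singly 3 days beforehand, given a single i.p. dose of DMSO stock diluted in saline (DMSO ≤2.0 µL/g); vehicle controls. Up-and-Down Procedure per EPA 870.1100 (sigma 0.33): start 1.92 mg/kg, then ×3.2 up or down according to tremor response, range 0.19–19.6 mg/kg. Tremors scored over 14 days; EC50 from AOT425StatPgm.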

Mus musculus [3] = experiment: Toxicity in CD-1 mouse assessed as incidence of tremor at 1.92 mg/kg, ip measured every 10 to 15 mins for 8 hrs up to day 14; assay type: organism-based; parameters: dose 1.92 mg/kg, route intraperitoneal; conditions: in vivo; in short: as §2
Mus musculus [4] = experiment: Toxicity in ip dosed CD-1 mouse assessed as incidence of tremor measured every 10 to 15 mins for 8 hrs up to day 14; assay type: organism-based; in short: as §2
[5] = molecular target: Calcium-activated potassium channel slo-1 (Caenorhabditis elegans, UniProt Q95V25); experiment: Inhibition of wild type L4 larval stage of Caenorhabditis elegans N2 bristol BK channel assessed as induction of reversal locomotion at 1 uM after 42 hrs
Chain of Calcium-activated potassium channel slo-1 (Q95V25 whole entry): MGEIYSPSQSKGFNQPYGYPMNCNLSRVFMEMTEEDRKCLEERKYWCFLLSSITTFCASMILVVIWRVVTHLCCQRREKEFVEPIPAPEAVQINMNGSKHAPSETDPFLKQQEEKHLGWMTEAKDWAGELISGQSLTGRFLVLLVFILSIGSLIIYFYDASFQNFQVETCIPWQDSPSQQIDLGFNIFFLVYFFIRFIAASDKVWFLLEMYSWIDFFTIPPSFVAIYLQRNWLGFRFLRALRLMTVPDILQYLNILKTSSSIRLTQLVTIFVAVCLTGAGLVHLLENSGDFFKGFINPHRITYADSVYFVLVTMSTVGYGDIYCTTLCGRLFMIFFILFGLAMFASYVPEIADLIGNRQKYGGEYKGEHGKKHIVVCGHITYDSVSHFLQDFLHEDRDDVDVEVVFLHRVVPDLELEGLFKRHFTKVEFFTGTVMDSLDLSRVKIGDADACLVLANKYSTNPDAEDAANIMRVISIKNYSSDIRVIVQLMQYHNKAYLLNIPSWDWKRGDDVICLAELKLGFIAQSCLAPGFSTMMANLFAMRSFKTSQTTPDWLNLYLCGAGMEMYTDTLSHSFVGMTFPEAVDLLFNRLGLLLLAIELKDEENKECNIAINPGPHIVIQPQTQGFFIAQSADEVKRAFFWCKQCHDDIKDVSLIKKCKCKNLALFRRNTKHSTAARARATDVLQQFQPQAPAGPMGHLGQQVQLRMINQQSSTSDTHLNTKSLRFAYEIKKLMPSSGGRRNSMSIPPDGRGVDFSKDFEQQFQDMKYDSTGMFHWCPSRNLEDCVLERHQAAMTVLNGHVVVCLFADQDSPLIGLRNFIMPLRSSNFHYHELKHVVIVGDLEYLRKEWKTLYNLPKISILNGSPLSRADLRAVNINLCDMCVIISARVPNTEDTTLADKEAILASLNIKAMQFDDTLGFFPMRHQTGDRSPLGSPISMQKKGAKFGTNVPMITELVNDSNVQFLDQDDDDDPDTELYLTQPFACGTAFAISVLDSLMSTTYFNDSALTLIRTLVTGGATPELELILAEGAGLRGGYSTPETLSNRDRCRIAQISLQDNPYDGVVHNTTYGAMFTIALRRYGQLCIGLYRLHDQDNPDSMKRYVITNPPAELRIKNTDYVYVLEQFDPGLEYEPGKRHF
In short: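 30–40 synchronized L1 larvae of wild-type N2 placed on OP50-seeded NGM plates containing 1.0 µM compound or DMSO. Incubated 42 h at 20°C. L4 worms then moved to unseeded NGM and acclimatized 1 min before reversals were counted, at least 10 worms per treatment. slo-1(js379) strain NM1968 served as positive control.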

Mus musculus [6] = experiment: Toxicity in CD-1 mouse assessed as incidence of tremor at 0.19 mg/kg, ip measured every 10 to 15 mins for 8 hrs up to day 14; assay type: organism-based; parameters: dose 0.19 mg/kg, route intraperitoneal; conditions: in vivo; in short: as §2
MCF7 = experiment: Antiproliferative activity against human MCF7 cells after 72 hrs by MTT assay; assay type: functional, cell-based; conditions: MCF7, 72 h
In short: (§3)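 Seeding: MCF-7 at 10×10³ and MDA-MB-231 at 8×10³ cells/well, attached overnight. Medium: serum-free RPMI for MCF-7 and RPMI with 5% FBS for MDA-MB-231, with graded compound doses, for 72 h at 37°C. Readout: MTT (1 mg/mL) for 4 h, formazan dissolved in DMSO, absorbance at 570 nm. Cell numbers taken from a standard curve as % survival versus DMSO. IC50 obtained by nonlinear regression. Final DMSO ≤0.2%.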

MDA-MB-231 [7] = experiment: Antiinvasive activity against human MDA-MB-231 cells at 7.5 to 15 uM after 24 hrs by cultrex BME assay
MDA-MB-231 [8] = experiment: Antimigratory activity against human MDA-MB-231 cells after 24 hrs by wound-healing assay; assay type: functional, cell-based; conditions: MDA-MB-231, 24 h
In short: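 Confluent MDA-MB-231 monolayers scratched with a pipette tip, then washed. Compounds added in 0.5% FBS medium, in triplicate, for 24 h. Cells then fixed and stained with Diff-Quick. Cells that migrated into the wound were counted in at least five random fields at 400X.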

MDA-MB-231 [9] = experiment: Antiproliferative activity against human MDA-MB-231 cells after 72 hrs by MTT assay; assay type: functional, cell-based; conditions: MDA-MB-231, 72 h; in short: as §3
Mus musculus [10] = experiment: Toxicity in CD-1 mouse assessed as incidence of tremor at 19.6 mg/kg, ip measured every 10 to 15 mins for 8 hrs up to day 14; assay type: organism-based; parameters: dose 19.6 mg/kg, route intraperitoneal; conditions: in vivo
In short: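 Male CD-1 mice (18–22 g), housed individually. Compounds given ip in DMSO diluted with saline (DMSO ≤2.0 µL/g). Up-and-Down Procedure per EPA 870.1100: sigma 0.33, starting dose 1.92 mg/kg, changed in 3.2-fold steps by tremor response, range 0.19–19.6 mg/kg. Observed every 10–15 min for 1 h, hourly for 8 h, then daily to day 14. Tremor EC50 calculated with AOT425StatPgm.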

MDA-MB-231 [11] = experiment: Inhibition of Wnt/beta-catenin signaling pathway in human MDA-MB-231 cells assessed as decrease in expression of beta-catenin level at 48.2 uM after 48 hrs by DAPI staining-based confocal laser scanning microscopy; assay type: cell-based
In short: (§4)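 MDA-MB-231 cells seeded at 5×10⁴/chamber and attached overnight in 10% FBS. Treated 48 h in 0.5% FBS medium. Cells fixed in −20°C methanol and blocked with 2% BSA-TBST. Stained with anti-total β-catenin (1:300, overnight at 4°C), then Alexa Fluor 594 secondary, with DAPI counterstain. Confocal imaging at 200X; red intensity compared with untreated control. Duplicate chambers, experiments repeated at least three times.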

MDA-MB-231 [12] = experiment: Inhibition of Wnt/beta-catenin signaling pathway in human MDA-MB-231 cells assessed as decrease in expression of beta-catenin level at 8 uM after 48 hrs by DAPI staining-based confocal laser scanning microscopy; assay type: cell-based; in short: as §1
[13] = Inhibition of Wnt/beta-catenin signaling pathway in mouse C2C12 cells assessed as induction of nuclear translocation of beta-catenin after 24 hrs by propidium iodide staining-based laser scanning cytometry; assay type: cell-based; conditions: C2C12, 24 h
MDA-MB-231 [14] = experiment: Inhibition of Wnt/beta-catenin signaling pathway in human MDA-MB-231 cells assessed as decrease in expression of beta-catenin level at 19 uM after 48 hrs by DAPI staining-based confocal laser scanning microscopy; assay type: cell-based; in short: as §1
MDA-MB-231 [15] = experiment: Inhibition of Wnt/beta-catenin signaling pathway in human MDA-MB-231 cells assessed as decrease in expression of beta-catenin level at 7.6 uM after 48 hrs by DAPI staining-based confocal laser scanning microscopy; assay type: cell-based; in short: as §4

SMILES | inhibition (INH) [5] | pIC50 (MCF7) | Activity (MDA-MB-231 [7]) | pIC50 (MDA-MB-231 [8]) | pIC50 (MDA-MB-231 [9]) | further results
C=C(C)[C@H]1O[C@H]2CC[C@@]3(C)[C@@](O)(CC[C@H]4[C@@H]5OC(C)(C)[C@@H]6C[C@@H]7C(=C)Cc8c(Br)cc9[nH]c(c5c9c8[C@@]76O)[C@@]43C)[C@]23O[C@@H]3[C@H]1O | Not Active | – | – | – | – | inhibition (MDA-MB-231 [1]): Active; Activity (Mus musculus [2]): Toxic; Activity (Mus musculus [3]): Toxic; EC50 (Mus musculus [4]): 0.32 mg/kg; Activity (Mus musculus [6]): Non-toxic
C=C(C)[C@H]1O[C@H]2CC[C@@]3(C)[C@@](O)(CC[C@H]4[C@@H]5OC(C)(C)[C@@H]6C[C@@H]7C(=C)Cc8c(Cl)cc9[nH]c(c5c9c8[C@@]76O)[C@@]43C)[C@]23O[C@@H]3[C@H]1OC(=O)c1ccccc1 | Not Active | < 4.30 | Active | < 4.30 | 4.86 | Activity (Mus musculus [10]): ND(Insoluble)
C=C(C)[C@H]1O[C@H]2CC[C@@]3(C)[C@@](O)(CC[C@H]4[C@@H]5OC(C)(C)[C@@H]6C[C@@H]7C(=C)Cc8c(Cl)cc9c(c5c(n9C)[C@@]43C)c8[C@@]76O)[C@]23O[C@@H]3[C@H]1OC | Not Active | < 4.30 | Active | < 4.30 | < 4.30 | Activity (Mus musculus [10]): ND(Insoluble)
C=C1Cc2c(Cl)cc3[nH]c4c5c3c2[C@@]2(O)[C@@H]1C[C@H]2C(C)(C)O[C@H]5[C@@H]1CC[C@@]2(O)[C@@]35O[C@@H]3[C@H](O)O[C@H]5CC[C@]2(C)[C@@]41C | Not Active | 4.88 | Active | 4.32 | 4.36 | inhibition (MDA-MB-231 [11]): Active; Activity (Mus musculus [10]): ND(Insoluble)
C=C(C)[C@H]1O[C@H]2CC[C@@]3(C)[C@@](O)(CC[C@H]4[C@@H]5OC(C)(C)[C@H]6C[C@@H]7C(=C)Cc8c(Cl)cc9[nH]c(c5c9c8[C@@]76O)[C@@]43C)[C@@]23O[C@H]3[C@H]1O [PENITREM A] | – | 4.92 | Active | 5.06 | 5.01 | inhibition (MDA-MB-231 [12]): Active; pEC50 [13]: 6.01
CC(C)=CCC[C@]1(C)[C@@H](O)CC[C@@]2(C)[C@H]1CC[C@H]1Cc3c([nH]c4ccccc34)[C@@]12C [EMINDOLE SB] | Not Active | – | – | – | – | inhibition (MDA-MB-231 [14]): Active
C=C(C)[C@H]1O[C@H]2CC[C@@]3(C)[C@@](O)(CC[C@H]4[C@@H]5OC(C)(C)[C@H]6C[C@@H]7C(=C)Cc8c(Cl)cc9[nH]c(c5c9c8[C@@]76O)[C@@]43C)[C@]23O[C@@H]3[C@H]1O [PENITREM A] | Active | – | – | – | – | Activity (Mus musculus [3]): Toxic; Activity (Mus musculus [6]): Non-toxic
C=C(C)[C@H]1O[C@H]2CC[C@@]3(C)[C@@](O)(CC[C@H]4[C@@H]5OC(C)(C)[C@@H]6C[C@@H]7C(=C)Cc8c(Cl)cc9[nH]c(c5c9c8[C@@]76O)[C@@]43C)[C@]23O[C@@H]3[C@H]1OCc1ccccc1 | – | < 4.30 | – | < 4.30 | < 4.30 | –
C=C(C)[C@H]1O[C@H]2CC[C@@]3(C)[C@@](O)(CC[C@H]4[C@@H]5OC(C)(C)[C@@H]6C[C@@H]7C(=C)Cc8c(Cl)cc9[nH]c(c5c9c8[C@@]76OO)[C@@]43C)[C@]23O[C@@H]3[C@H]1O | – | < 4.30 | Active | < 4.30 | < 4.30 | –
C=C1Cc2c(Br)cc3[nH]c4c5c3c2[C@H]2[C@@H]1C[C@H]2C(C)(C)O[C@H]5[C@@H]1CC[C@@]2(O)[C@@]35O[C@@H]3[C@@H](O)[C@@H](C(=C)C)O[C@H]5CC[C@]2(C)[C@@]41C | – | – | – | – | – | Activity (Mus musculus [2]): Non-toxic; EC50 (Mus musculus [4]): 3.43 mg/kg; Activity (Mus musculus [10]): Toxic
C=C(C)[C@H]1O[C@H]2CC[C@@]3(C)[C@@](O)(CC[C@H]4[C@@H]5OC(C)(C)[C@@H]6C[C@@H]7C(=C)Cc8c(Cl)cc9c(c5c(n9Cc5cccc(OC)c5)[C@@]43C)c8[C@@]76O)[C@]23O[C@@H]3[C@H]1OCc1cccc(OC)c1 | – | < 4.30 | Active | < 4.30 | < 4.30 | –
C=C(C)[C@H]1O[C@H]2CC[C@@]3(C)[C@@](O)(CC[C@H]4[C@@H]5OC(C)(C)[C@@H]6C[C@@H]7C(=C)Cc8c(Cl)cc9[nH]c(c5c9c8[C@@]76O)[C@@]43C)[C@]23O[C@@H]3[C@H]1OC | – | 4.64 | Active | < 4.30 | < 4.30 | –
C=C1Cc2c(Cl)cc3[nH]c4c5c3c2[C@@]2(O)[C@@H]1C[C@H]2C(C)(C)O[C@H]5[C@@H]1CC[C@@]2(O)[C@@]35O[C@@H]3[C@@](O)(/C=C(/C)COC(C)=O)O[C@H]5CC[C@]2(C)[C@@]41C | – | 4.49 | – | < 4.30 | 5.00 | –
C=C(C)[C@H]1O[C@H]2CC[C@@]3(C)[C@@](O)(CC[C@H]4[C@@H]5OC(C)(C)[C@@H]6C[C@@H]7C(=C)Cc8c(Cl)cc9c(c5c(n9C)[C@@]43C)c8[C@@]76O)[C@]23O[C@@H]3[C@H]1O | – | – | Active | < 4.30 | < 4.30 | –
CC(C)(O)[C@@H]1CC[C@]2(C)[C@H](CC[C@@]3(C)[C@H]2CC[C@H]2Cc4c([nH]c5ccccc45)[C@@]23C)O1 [PASPALINE] | Not Active | – | – | – | – | inhibition (MDA-MB-231 [15]): Active
